Laboratory results taken from ChEMBL document CHEMBL2424625, “Synthesis and structure-activity relationships of novel indazolyl glucocorticoid receptor partial agonists” (Bioorg Med Chem Lett, 2013).
pEC50, pKi: −log10 of the molar value. The source made the active and inactive calls. The calls are words filed in the database; no cut-off is given here.

Columns and labels:
Glucocorticoid receptor [1] = target: T1, Glucocorticoid receptor (Homo sapiens, UniProt P04150); assay: Transactivation activity at glucocorticoid receptor ligand binding domain (unknown origin) expressed in human Hela cells co-expressing GAL4 DNA binding domain assessed as NP-1-stimulated GRE activation by luciferase reporter gene assay; type: cell-based
T1 sequence (P04150 whole entry): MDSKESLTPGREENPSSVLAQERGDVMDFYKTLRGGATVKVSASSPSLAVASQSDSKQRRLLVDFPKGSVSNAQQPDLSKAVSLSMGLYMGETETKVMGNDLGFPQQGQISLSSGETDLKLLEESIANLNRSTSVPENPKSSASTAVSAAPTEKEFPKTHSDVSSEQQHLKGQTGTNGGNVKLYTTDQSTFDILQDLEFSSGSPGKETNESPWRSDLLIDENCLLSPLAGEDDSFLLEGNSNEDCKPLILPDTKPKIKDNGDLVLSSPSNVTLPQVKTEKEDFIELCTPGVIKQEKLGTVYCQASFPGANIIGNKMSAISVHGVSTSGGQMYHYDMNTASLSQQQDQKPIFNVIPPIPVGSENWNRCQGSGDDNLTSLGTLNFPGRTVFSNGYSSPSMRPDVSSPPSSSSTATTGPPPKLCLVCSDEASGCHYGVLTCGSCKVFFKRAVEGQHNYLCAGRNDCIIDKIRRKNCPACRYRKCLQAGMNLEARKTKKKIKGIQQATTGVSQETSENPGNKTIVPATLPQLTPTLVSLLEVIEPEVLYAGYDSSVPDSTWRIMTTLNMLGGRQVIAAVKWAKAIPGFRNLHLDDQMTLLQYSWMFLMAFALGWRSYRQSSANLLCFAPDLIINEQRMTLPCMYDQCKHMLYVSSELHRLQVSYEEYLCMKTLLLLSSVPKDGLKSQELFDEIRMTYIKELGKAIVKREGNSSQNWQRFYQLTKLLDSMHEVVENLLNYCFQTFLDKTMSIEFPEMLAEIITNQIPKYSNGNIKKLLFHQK

Glucocorticoid receptor [2] = target: T1, Glucocorticoid receptor; assay: Transrepression activity at glucocorticoid receptor in human A549 cells assessed as inhibition of IL1beta-stimulated NFkappaB-dependent E-selectin transcription by luciferase reporter gene assay; type: cell-based
Glucocorticoid receptor [3] = target: T1, Glucocorticoid receptor; assay: Transrepression activity at glucocorticoid receptor in human A549 cells assessed as inhibition of PMA-stimulated AP1 response element by luciferase reporter gene assay; type: cell-based
[4] = target: T2, Glucocorticoid receptor (Homo sapiens) (UniProt P04150); assay: Transrepression activity at glucocorticoid receptor in human A549 cells assessed as inhibition of IL1beta-stimulated NFkappaB-dependent E-selectin transcription by luciferase reporter gene assay relative to dexamethasone; type: cell-based
T2 sequence (whole entry): T1 sequence (P04150 whole entry)
In short: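 In A549 lung epithelial cells, NFkB activity was induced with IL-1β (0.5 ng/ml). Inhibition was quantitated as decreased luciferase activity. […] Values are means of two or more experiments in triplicate.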

[5] = target: T2, Glucocorticoid receptor (Homo sapiens); assay: Transactivation activity at glucocorticoid receptor ligand binding domain (unknown origin) expressed in human Hela cells co-expressing GAL4 DNA binding domain assessed as NP-1-stimulated GRE activation by luciferase reporter gene assay relative to dexamethasone; type: cell-based
In short: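 HeLa line (NP-1) stably transfected with a GR-LBD chimera cloned into a GAL4 luciferase reporter was run in agonist mode. Direct GR-LBD activation was read as increased luciferase activity. […] Values are means of two or more experiments in triplicate.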

Glucocorticoid receptor [6] = target: T1, Glucocorticoid receptor; assay: Binding affinity to glucocorticoid receptor (unknown origin) by fluorescence assay
[7] = target: T2, Glucocorticoid receptor (Homo sapiens); assay: Transrepression activity at glucocorticoid receptor in human A549 cells assessed as inhibition of PMA-stimulated AP1 response element by luciferase reporter gene assay relative to dexamethasone; type: cell-based
In short: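 Transrepression of AP-1 was run in A549 lung epithelial cells. […] Values are means of two or more experiments in triplicate.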

[8] = target: T2, Glucocorticoid receptor (Homo sapiens); assay: Partial agonist activity at glucocorticoid receptor (unknown origin) by fluorescence assay

SMILES	pEC50 (Glucocorticoid receptor [1])	pEC50 (Glucocorticoid receptor [2])	pEC50 (Glucocorticoid receptor [3])	Efficacy [4]	Efficacy [5]	pKi (Glucocorticoid receptor [6])	Efficacy [7]	Activity [8]
CC(CNS(C)(=O)=O)[C@@H](c1ccccc1)c1ccc2c(cnn2-c2ccc(F)cc2)c1 (stereo partly drawn)	7.62	8.85	8.08	105%	101%	9.03	100%	–
CC(=O)NCC(C)(C)[C@@H](c1ccccc1)c1ccc2c(cnn2-c2ccc(F)cc2)c1	–	5.94	< 5.30	58%	–	8.62	–	–
CCS(=O)(=O)NCC(C)[C@@H](c1ccccc1)c1ccc2c(cnn2-c2ccc(F)cc2)c1 (stereo partly drawn)	7.89	8.74	8.37	100%	111%	9.06	96%	–
CC(C)C[C@@H](c1ccc2c(cnn2-c2ccc(F)cc2)c1)C(C)(C)CNC(=O)NC(C)(C)C	6.90	7.95	7.60	94%	86%	8.44	100%	–
CC(C)(CNS(=O)(=O)C1CC1)[C@@H](c1ccccc1)c1ccc2c(cnn2-c2ccc(F)cc2)c1	6.58	7.53	7.57	82%	19%	8.94	76%	–
CC(CNS(=O)(=O)CC(F)(F)F)[C@@H](c1ccccc1)c1ccc2c(cnn2-c2ccc(F)cc2)c1 (stereo partly drawn)	7.59	9.18	8.28	105%	112%	8.87	97%	–
CC(C)(CNS(C)(=O)=O)[C@@H](c1ccccc1)c1ccc2c(cnn2-c2ccc(F)cc2)c1	6.83	7.72	7.69	97%	32%	9.28	86%	–
CC(CNC(=O)CC(F)(F)F)[C@@H](c1ccccc1)c1ccc2c(cnn2-c2ccc(F)cc2)c1 (stereo in doubt; 3i) [listing 1 of 2 here]	–	–	–	–	102%	–	88%	–
CC(C)(C)C(=O)NCC(C)(C)[C@@H](c1ccccc1)c1ccc2c(cnn2-c2ccc(F)cc2)c1	6.40	7.64	7.11	80%	25%	8.70	100%	Active
CC(C)C[C@@H](c1ccc2c(cnn2-c2ccc(F)cc2)c1)C(C)(C)CNC(=O)CC(F)(F)F	6.58	7.42	7.21	96%	81%	8.89	101%	–
CC(CNC(=O)CC(F)(F)F)[C@@H](c1ccccc1)c1ccc2c(cnn2-c2ccc(F)cc2)c1 (single isomer, unassigned) [listing 1 of 2 here]	–	–	–	–	52%	–	84%	–
CC(C)(CNC(=O)C(F)(F)F)[C@@H](c1ccccc1)c1ccc2c(cnn2-c2ccc(F)cc2)c1	< 5.00	6.91	6.14	39%	–	8.76	44%	–
CC(C)(CNC(=O)Cc1ccccc1)[C@@H](c1ccccc1)c1ccc2c(cnn2-c2ccc(F)cc2)c1	6.01	–	5.60	–	100%	–	33%	–
CC(CNC(=O)CC(F)(F)F)[C@@H](c1ccccc1)c1ccc2c(cnn2-c2ccc(F)cc2)c1 (stereo in doubt; 3i) [listing 2 of 2 here]	7.68	–	8.12	–	–	8.62	–	–
CC(C)C[C@@H](c1ccc2c(cnn2-c2ccc(F)cc2)c1)C(C)(C)CNC(=O)NCC(F)(F)F	6.30	7.06	6.93	85%	58%	8.85	86%	–
CCS(=O)(=O)NCC(C)(C)[C@@H](c1ccccc1)c1ccc2c(cnn2-c2ccc(F)cc2)c1	6.67	7.81	7.54	87%	19%	9.14	84%	–
CC(C)(CNC(=O)NCC(F)(F)F)[C@@H](c1ccccc1)c1ccc2c(cnn2-c2ccc(F)cc2)c1	< 5.00	6.41	6.60	55%	–	7.99	66%	–
CC(C)(C)CC(=O)NCC(C)(C)[C@@H](c1ccccc1)c1ccc2c(cnn2-c2ccc(F)cc2)c1	< 5.00	6.86	6.67	46%	–	8.72	62%	–
CCCS(=O)(=O)NCC(C)(C)[C@@H](c1ccccc1)c1ccc2c(cnn2-c2ccc(F)cc2)c1	< 5.00	7.07	6.84	63%	–	8.82	66%	–
CC(CNC(=O)CC(F)(F)F)[C@@H](c1ccccc1)c1ccc2c(cnn2-c2ccc(F)cc2)c1 (single isomer, unassigned) [listing 2 of 2 here]	6.43	–	7.28	–	–	8.64	–	–
